Bioassay records (PubChem BioAssay)
NF-kB neuron act: compounds increasing NF-kB expression in human neuronal cells. NF-kB reporter expression; stronger effect = higher value. fold change at 12.5 µM. 1.6% of 190,000 active; in the data active means fold change above about 3.3
APP 5'UTR act: activates APP 5'UTR luciferase reporter | SH-SY5Y APP 5'UTR luciferase reporter, luminescence; zero percent = DMSO vehicle wells | 1% of 190,000 active | AID 1276 | activation, % at 2 µM;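 active means activation above a set limit, based on mean plus 3 SD of controls, cut at about 140% in these data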
FLuc stim CS: firefly luciferase counter-screen for stimulation assays. ATPlite luciferase biochemical, luminescence, 10 min; 0 = ATP-free wells, 1 = DMSO control. 200,000 tested, under 10 active. AID 1027. activation factor at 10 µM. P08659;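 active means luciferase activation factor, scaled between plate controls, of at least 2 with compound at 10 µM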
Target sequence (P08659 whole entry, looked up): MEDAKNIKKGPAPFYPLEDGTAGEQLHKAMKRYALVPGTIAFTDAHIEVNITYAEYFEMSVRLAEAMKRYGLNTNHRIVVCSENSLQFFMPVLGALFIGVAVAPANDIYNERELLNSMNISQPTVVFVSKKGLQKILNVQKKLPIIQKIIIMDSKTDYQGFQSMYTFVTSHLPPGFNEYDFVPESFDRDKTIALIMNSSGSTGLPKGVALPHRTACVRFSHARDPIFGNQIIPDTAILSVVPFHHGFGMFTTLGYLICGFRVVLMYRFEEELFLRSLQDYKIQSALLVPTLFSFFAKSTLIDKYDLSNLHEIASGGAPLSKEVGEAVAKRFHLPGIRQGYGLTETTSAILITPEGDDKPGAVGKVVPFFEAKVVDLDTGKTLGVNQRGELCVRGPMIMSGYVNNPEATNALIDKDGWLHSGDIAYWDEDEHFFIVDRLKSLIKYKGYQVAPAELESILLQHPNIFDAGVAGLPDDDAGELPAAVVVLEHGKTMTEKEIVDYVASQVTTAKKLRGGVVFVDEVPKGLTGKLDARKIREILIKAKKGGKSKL
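test system = cell-free luciferase reagent | medium = PBS as buffer for the ATP substrate | dosing = test compounds dosed from 2 mM stocks in 100% DMSO | incubation = 10 min at ambient temperature | detection = luminescence measurement of luciferase light output | benchmarks = low control with PBS replacing ATP, high control enzyme plus ATP without compound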
FLuc inh counter: inhibits firefly luciferase, flagging false hits in luciferase inhibition screens; inhibition, % at 10 µM; 1.5% of 200,000 active; AID 1006; ATPLite firefly luciferase biochemical luminescence, 10 min;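 active means inhibition above about 50% when tested at 10 µM, limit read from the data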
STAT1 activator: STAT1 signaling activation; 2.6% of 200,000 active; activation (% of control), % at 5.5 µM; NIH 3T3 STAT1-luciferase reporter, IFN-gamma, luminescence; 100% = IFN-gamma alone, no compound; AID 932;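 active means activation above the screen-wide mean activation plus 3 SD, cut at about 130% in these data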;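 further: raw ratio to IFN-gamma control signal so 100% means no change and 0% no light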
Pf gamet viab: inhibitors of late stage P. falciparum gametocyte viability. P. falciparum stage V gametocytes, ATP luminescence, 24 h. AID 743093. 0.065% of 150,000 active. inhibition, % at 10.9 µM;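 active means inhibition above the mean plus 3 SD of compounds within the control limits, set per campaign, cut at about 38% in these data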;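 further: 0% = DMSO wells and 100% = medium only without gametocytes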
Starred values were filed as active, the others as inactive; nt = no result given. Hits are enriched below; roughly 3.5% of the tested compounds scored in any of these assays.

SMILES	NF-kB neuron act	APP 5'UTR act	FLuc stim CS	FLuc inh counter	STAT1 activator	Pf gamet viab
OC(CNCC1COc2ccccc2O1)COc1ccc(Cl)cc1 (configuration not stated)	nt	nt	nt	nt	nt	-16
COc1ccc(NC(=O)Nc2ccc(N(C)C)cc2)cc1	1.6	94	0.8	22	137*	8
CC(=O)Nc1ccc(S(=O)(=O)NCCc2ccccn2)cc1	1.1	-1	1.1	-6	105	-21
CCC(=O)Oc1ccc(-c2nc(-c3cccnc3)no2)cc1	2.8	82	0.4	61*	118	38
COc1cc([C@@H]2c3cc4c(cc3[C@H](O)[C@H]3COC(=O)[C@H]23)OCO4)cc(OC)c1OC	3.9*	-94	1.1	-7	113	nt
Cc1cc(C(=O)Cn2nnc3ccccc3c2=O)c(C)n1Cc1cccs1	1	223*	0.2	80*	82	0
O=C(Nc1ccc(Cl)cn1)c1cc2ccccc2o1	9.2*	205*	0.4	64*	125	-9
Cn1ccsc1=NC(=O)c1ccccc1F	1.8	5	1	-3	110	14
COc1cc(CN2CCN(c3ccccc3F)CC2)c([N+](=O)[O-])cc1OC	1.1	4	1	-4	104	nt
CCc1nc2n(n1)C(O)c1cc([N+](=O)[O-])ccc1S2 (configuration not stated)	nt	nt	nt	nt	nt	17
O=C(Cc1cccc2ccccc12)Nc1ccccc1Br	nt	nt	nt	nt	nt	-45
O=C(CSc1ccccc1)N1CCc2ccccc21	3	78	0.8	21	132*	9
O=C(O)CCCC(=O)N1CCc2cc(S(=O)(=O)N3CCc4ccccc43)ccc21	0.97	-5	1	-4	95	nt
Cn1cccc1/C=C1\CCc2ccccc2C1=O	5.9*	167*	0.3	70*	46	-9
COc1ccc(CCNC(=O)NC23CC4CC(CC(C4)C2)C3)cc1	1.4	3	1	-3	105	-1
Cc1ccc2nc(-c3ccccc3)cn2c1	0.96	3	0	96*	23	nt
O=c1c2c(ncn1CCO)nc1n2CCC1	1.3	11	1	2	96	nt
C/C(=N\NC(=O)C(N)=O)c1ccc(NC(=O)c2cccs2)cc1	1.7	56	1	4	137*	3
Cc1ccc(C)c2c(SC(C)C(=O)NCc3ccco3)nc(-c3ccccc3)nc12 (configuration not stated)	1	-6	1	-3	100	nt
N#CCC(=O)N1CCN(Cc2ccc3c(c2)OCO3)CC1	nt	nt	nt	nt	nt	-21
COc1ccc(C(=O)Nc2cc(C)on2)c(OC)c1	nt	nt	nt	nt	nt	-15
COc1cccc(/C=C2\SC(=S)N(c3cccnc3)C2=O)c1OC	1.4	17	0.3	67*	102	nt
CCOc1ccc(N=Cc2c(C)[nH]n(-c3nc4ccccc4[nH]3)c2=O)cc1	0.82	-5	0.3	70*	83	-12
C(=N\Nc1cc(N2CCCCC2)ncn1)/c1ccco1	nt	nt	nt	nt	nt	-8
CC(C)[C@H](NC(=O)OCc1ccccc1)C(=O)OCC(=O)Nc1c(F)cccc1F	0.92	-8	1	-3	96	-42
SMILES	NF-kB neuron act	APP 5'UTR act	FLuc stim CS	FLuc inh counter	STAT1 activator	Pf gamet viab
N#CCCCSc1nnc(-c2ccc(Cl)cc2)n1-c1ccccc1	0.89	13	1	-4	106	-15
Cc1cc(NC(=O)CN2C(=O)NC3(CCCCC3C)C2=O)no1 (configuration not stated)	1.2	1	1	-3	95	10
Cc1ccc(C(=O)/C=C\C(=O)c2ccc(C)cc2)cc1	2.4	-88	1	0	93	3
O=C(Nc1ccc2c(c1)OCO2)Nc1ccc(Br)cn1	2.1	18	0.9	11	149*	8
COc1ccccc1C(=O)Nc1cccc(SC)c1	1.4	23	0.9	10	100	nt
CCOC(=O)C1CN(S(=O)(=O)c2ccc(C)cc2)C1	1.2	2	1.1	-6	96	13
c1ccc(-c2onc3cc4c(cc23)OCCO4)cc1	3.8*	88	0.8	22	146*	nt
O=c1[nH][nH]cc1C=Nc1ccccc1Cl	1.1	-3	0.9	14	103	-7
NNC(=O)CSc1cccc2cccnc12	1	40	1	-1	101	-18
Cc1cccc(NC(=O)c2onc3c2CCCC3)c1C	2.7	78	0.7	30	140*	nt
Cc1cccc(-n2ncc3c(N4CCOCC4)ncnc32)c1	1.6	67	0.1	94*	91	nt
COc1ccc(C(=O)O/N=C(\N)c2ccncc2)cc1OC	1.2	7	1	-2	109	9
CCOC(=O)N1CCC(NC(=O)C2CCN(S(=O)(=O)c3ccc4c(c3)oc(=O)n4C)CC2)CC1	1.1	12	1	-4	97	nt
COc1ccc(C2C(=O)c3ccccc3C2=O)cc1	2.2	41	0.1	90*	102	nt
O=C(Nc1cccc2ncccc12)c1ccc2c(c1)OCCO2	1.4	5	0.8	15	95	nt
O=C(/C=C/c1c[nH]c2ccccc12)c1ccccc1	9.9*	117	0.7	26	136*	2
O=C(O)c1cc(-c2ccc3c(c2)OCCO3)n[nH]1	0.99	6	0.6	40	101	nt
CCOc1ccc(-c2nnc(-c3cccs3)o2)cc1	4.2*	133	0.3	65*	72	nt
CCOC(=O)C1CCN(C(=O)c2cccnc2Oc2ccccc2)CC1	nt	nt	nt	nt	nt	-1
N/C(=N\OC(=O)CC1CCCCC1)c1ccncc1	1.4	-3	0.8	25	105	-7
O=S(=O)(c1ccc2c(c1)OCCO2)N1CCCN(S(=O)(=O)c2c(F)cccc2F)CC1	nt	nt	nt	nt	nt	5
COc1ccc(-c2cn3ccccc3n2)cc1[N+](=O)[O-]	1	104	0.2	79*	144*	18
c1ccc(-c2noc(C34CC5CC(CC(C5)C3)C4)n2)nc1	2.3	62	0.6	37	132*	1
COc1ccc(-c2ccc(=O)n(CC(=O)N3CCN(c4ccccc4OC)CC3)n2)cc1	nt	3	nt	nt	105	nt
CC(=O)NCCOc1nc(N(C)C)nc(N2CCCCC2)n1	1.3	-7	1.1	-8	101	8
SMILES	NF-kB neuron act	APP 5'UTR act	FLuc stim CS	FLuc inh counter	STAT1 activator	Pf gamet viab
Cc1c(C(=O)OC2CCC(C)CC2)[nH]c2c1C(=O)CCC2 (configuration not stated)	4.9*	148*	1	2	146*	nt
COc1ccc(C2=NN3C(C2)c2ccccc2OC32C(=O)N(C)c3ccccc32)cc1 (configuration not stated)	6*	187*	1	-1	82	0
O=C(Nc1ccc(Oc2cccnc2)cc1)c1cccc([N+](=O)[O-])c1	1.4	25	0.9	5	110	nt
CCOC(=O)C(C(C)=O)c1c(Br)c(O)c(O)c2c(C(=O)c3ccc(C)cc3)coc12 (configuration not stated)	4.5*	5	1.1	-5	94	nt
COC(=O)c1cc(NC(=O)/C=C/c2ccccc2)ccc1O	2	56	0.9	12	133*	2
CCOc1ccc(S(=O)(=O)NCc2cccnc2)cc1C(C)C	nt	nt	nt	nt	nt	-14
O=c1[nH]c(Nc2nc3ccccc3o2)nc2c1CCCC2	2	170*	0.3	70*	90	6
